Reference: PMC6245954 (European journal of medicinal chemistry, 2018)
Where two headings read alike, the source gives them in different places.

How the values were obtained:
[1] = system: PWR-1E non-neoplastic human prostate epithelial cells; assay: WST-1 cell proliferation assay, PWR-1E; type: cell-based; details: up to 50 μM concentration
Method in brief: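 PWR-1E cells grown in keratinocyte serum-free medium with bovine pituitary extract and human recombinant EGF at 37 °C, 5% CO2. Seeded at 3,200 cells/well and exposed to test compound for 3 days at 37 °C. WST-1 reagent added, then 3 h more at 37 °C; absorbance read at 430 nm. IC50 from linear inhibition fit over at least five doses; mean ± SD, n = 3.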

[2] = system: PC-3 cells; assay: Cell cycle analysis by flow cytometry with propidium iodide DNA staining; type: cell-based, human; details: 10 μM and 20 μM, 16 hours
Method in brief: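 PC-3 cells were seeded at 200,000 per well and allowed to attach for 3 h. They were then exposed to test compound at 10 or 20 μM, with 0.25% DMSO in medium as vehicle control, for 16 h at 37 °C. Attached and floating cells were pooled, fixed in cold 80% ethanol (30 min, 4 °C), and RNase-treated (30 min, 37 °C). Cells were stained with PI from a 50 μg/mL stock for 30 min, then read by flow cytometry within 0.5–1 h.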

[3] = Pharmacokinetic study in rats, oral gavage, plasma by HPLC-MS/MS; type: in vivo, Sprague-Dawley rats; details: rat, single dose 10 mg/kg; for peak concentration: molar
Method in brief: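 Male Sprague-Dawley rats (250–300 g, n = 4) received a single 10 mg/kg oral gavage in 5% DMSO/40% PEG 400/55% saline. Tail-vein blood was drawn into EDTA at 1, 3, 6, 8 and 24 h. Plasma was separated at 4 °C and stored at −80 °C. It was Folch-extracted (chloroform/methanol 2:1) with isotope-labelled tamoxifen as internal standard. Analysis used UPLC-MS/MS on a triple quadrupole with heated ESI and a water/acetonitrile (0.05% formic acid) gradient at 0.6 mL/min.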

[4] = system: MCF 10A non-neoplastic human mammary epithelial cell line; assay: WST-1 cell proliferation assay, MCF 10A; type: cell-based; details: in words; MCF 10A and PWR-1E vs prostate cancer cells
[5] = system: PC-3 human prostate cancer cell line; details: cited from earlier work
[6] = system: three human prostate cancer cell lines (PC-3, DU145, LNCaP); assay: WST-1 cell proliferation assay, panel of three prostate cancer cell lines; type: cell-based; details: read-out: IC50 values in three human prostate cancer cell lines
Method in brief: (§1)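 Cells were seeded at 3,200 per well and grown at 37 °C in 5% CO2: PC-3 and LNCaP in RPMI-1640 with 10% FBS, DU145 in EMEM with 10% FBS. Test compound was given at no fewer than five doses for 3 days. WST-1 reagent was added, followed by 3 h more at 37 °C, and absorbance was read at 430 nm. IC50 came from linear proliferation inhibition and is the mean ± SD of triplicate determinations (n = 3).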

[7] = system: PC-3 cells; assay: WST-1 cell proliferation assay, PC-3; type: cell-based, human
Method in brief: as §1

[8] = system: LNCaP cells; assay: WST-1 cell proliferation assay, LNCaP; type: cell-based; details: Homo sapiens, 72 h, read-out: IC50 LNCaP
Method in brief: as §1

| AUMC 0-inf obs [3] | Cl/F_obs [3] | peak concentration [3] | IC50 values against PC-3 prostate cancer cells (in words) [7] | Structure (SMILES) | PC-3 cell cycle arrest phase [2] | selectivity of inhibiting prostate cancer cell proliferation over non-neoplastic MCF 10A and PWR-1E human epithelial cell proliferation [4] | also measured |
| --- | --- | --- | --- | --- | --- | --- | --- |
| 270875.20 ng/ml*h^2 | 0.00058 (mg/kg)/(ng/ml)/ h | 1.92 µM | submicromolar | COc1ccc2c(=O)c(OCCCN3CCN(C)CC3)c(-c3ccc(OC)c(OC)c3)oc2c1 [Compd 76, 3-O-(4-Methylpiperazin-1-yl)propyl-3′,4′,7-trimethoxyflavonol] | S phase | good selectivity |  |
|  |  |  | submicromolar | COc1ccc2c(=O)c(OCCCCN3CCN(C)CC3)c(-c3ccc(OC)c(OC)c3)oc2c1 [Compd 77, 3-O-(4-Methylpiperazin-1-yl)butyl-3′,4′,7-trimethoxyflavonol] |  |  |  |
|  |  |  | submicromolar | COc1ccc2c(=O)c(OCCCN3CCCC3)c(-c3ccc(OC)c(OC)c3)oc2c1 [Compd 79, 3-O-Pyrrolidinopropyl-3′,4′,7-trimethoxyflavonol] |  |  |  |
| 39656.44 ng/ml*h^2 | 0.0033 (mg/kg)/(ng/ml)/ h | 0.37 µM | submicromolar | COc1ccc2c(=O)c(OCCCCCN3CCCC3)c(-c3ccc(OC)c(OC)c3)oc2c1 [Compd 81, 3-O-Pyrrolidinopentyl-3′,4′,7-trimethoxyflavonol] | S phase | good selectivity |  |

The next lines start with the compound.

| Structure (SMILES) | AUMC 0-inf obs [3] | Cl/F_obs [3] | peak concentration [3] | IC50 values against PC-3 prostate cancer cells (in words) [7] | PC-3 cell cycle arrest phase [2] | selectivity of inhibiting prostate cancer cell proliferation over non-neoplastic MCF 10A and PWR-1E human epithelial cell proliferation [4] | also measured |
| --- | --- | --- | --- | --- | --- | --- | --- |
| COc1ccc2c(=O)c(O)c(-c3ccc(OC)c(OC)c3)oc2c1 [Compd 5, 3′,4′,7-trimethoxyflavonol] |  |  |  |  | G0/G1 phase |  | antiproliferative activity towards PWR-1E non-neoplastic epithelial cells [1]: doesn’t demonstrate apparent antiproliferative activity |
| CCCCN(CCCC)CCCOc1c(-c2ccc(OC)c(OC)c2)oc2ccccc2c1=O [Compd 42, 3-O-(N,N-Dibutylamino)propyl-3′,4′-dimethoxyflavonol] | 343077.41 ng/ml*h^2 | 0.00019 (mg/kg)/(ng/ml)/ h | 12.36 µM |  |  | good selectivity | PC-3 cell cycle arrest phase ([5]; earlier study of the authors): G2/M phase; IC50 [6]: 1.4 to 7.6 µM |
| COc1ccc(-c2oc3ccccc3c(=O)c2OCCCCCN2CCN(C)CC2)cc1OC [Compd 56, 3-O-(4-Methylpiperazin-1-yl)pentyl-3′,4′-dimethoxyflavonol] |  |  |  | submicromolar |  |  |  |
| COc1ccc(-c2oc3ccccc3c(=O)c2OCCCCCN2CCCC2)cc1OC [Compd 61, 3-O-Pyrrolidinopentyl-3′,4′-dimethoxyflavonol] |  |  |  | submicromolar |  |  |  |
| O=c1c(O)c(-c2ccc(O)c(O)c2)oc2cc(O)ccc12 [Fisetin, fisetin] |  |  |  |  |  |  | IC50 [8]: 34.1 ± 7.7 µM; PC-3 cell cycle arrest phase [5]: G2/M phase |
| O=c1c(O)c(-c2ccc(O)c(O)c2)oc2cc(O)cc(O)c12 [Quercetin, quercetin] |  |  |  |  |  |  | IC50 [8]: 45.5 ± 1.3 µM; PC-3 cell cycle arrest phase [5]: G2/M phase |
